According to ChEMBL document CHEMBL1275363, “Design, synthesis, crystal structures, and antimicrobial activity of sulfonamide boronic acids as β-lactamase inhibitors” (J Med Chem, 2010):
Active and inactive are the calls of the source. No cut-off for these calls is given here.

Tests used:
[1] = Inhibition of AmpC beta-lactamase
Klebsiella pneumoniae = assay: Antimicrobial activity against AmpC-beta lactamase producing Klebsiella pneumoniae by disk diffusion assay; assay type: functional, organism-based
[2] = target: AmpC (Klebsiella pneumoniae) (UniProt Q84AD8); assay: Inhibition of Klebsiella pneumoniae AmpC beta-lactamase DHA-1 assessed as increase in ceftazidime-induced antibacterial activity by disk diffusion assay
[3] = Inhibition of beta-lactamase CTX-M-9
Escherichia coli = assay: Inhibition of Escherichia coli beta-lactamase class C assessed as fold decrease in Ceftazidime MIC […]
In short: (§1)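 MICs were measured on clinical isolates following CLSI guidelines in Mueller-Hinton medium. Inhibitor was dissolved in 50% DMSO, with final DMSO below 5%, and combined with ceftazidime at a 1:1 β-lactam:inhibitor ratio. Fold change is compared with ceftazidime alone. Values are means of three independent experiments.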

Pseudomonas aeruginosa = assay: Inhibition of Pseudomonas aeruginosa beta-lactamase class C assessed as fold decrease in Ceftazidime MIC […]; in short: as §1
[4] = target: AmpC (Klebsiella pneumoniae) (UniProt Q84AD8); assay: Inhibition of Klebsiella pneumoniae AmpC beta-lactamase DHA-1 assessed as fold decrease in Ceftazidime MIC […]; in short: as §1
Enterobacter cloacae = assay: Inhibition of Enterobacter cloacae beta-lactamase class C assessed as fold decrease in Ceftazidime MIC […]; in short: as §1
Citrobacter freundii = assay: Inhibition of Citrobacter freundii beta-lactamase class C assessed as fold decrease in Ceftazidime MIC […]; in short: as §1
[5] = target: Beta-lactamase CTX-M-14 (Escherichia coli) (UniProt Q9L5C7); assay: Inhibition of Escherichia coli class A beta-lactamase CTX-M-14 assessed as fold decrease in Ceftazidime MIC […]; in short: as §1

`COC(=O)c1ccc(CS(=O)(=O)NCB2OC(C)(C)C(C)(C)O2)cc1` showed a Ki [1] of 120 nM.

For `O=S(=O)(Cc1ccccc1)N[C@@H](Cc1ccccc1)B(O)O`, the Ki [1] was 3720 nM.

For `O=[N+]([O-])c1cccc(CS(=O)(=O)NCB(O)O)c1`, the Ki [1] was 189 nM.

`CS(=O)(=O)NCB(O)O` [PINACOL(METHANESULFONYLAMINO)METHANEBORONATE] showed a Ki [1] of 789 nM.

For `O=C(Cc1ccccc1)NCB(O)O`, the Ki [1] was 570 nM.

Work on `Nc1cccc(CS(=O)(=O)NCB(O)O)c1` yielded a Ki [1] of 106 nM.

For `Cc1ccc(S(=O)(=O)NCB(O)O)cc1`, the Ki [1] was 210 nM.

Work on `O=C(Cc1cccs1)N[C@@H](Cc1cccc(C(=O)O)c1)B(O)O` yielded a Ki [1] of 39 nM.

For `O=C(O)c1ccc(CS(=O)(=O)NCB(O)O)cc1`, the Activity (Klebsiella pneumoniae) was “inactive”, the Activity [2] was “Active” and the IC50 [3] was 1500 nM.

Molecule `O=C(Cc1cccs1)N[C@H](B(O)O)c1cccc(C(=O)O)c1` has a Ki [1] of 1 nM.

`CCOc1ccc2ccccc2c1S(=O)(=O)NCB(O)O` showed a Ki [1] of 670 nM.

For `O=S(=O)(Cc1ccccc1)NCB(O)O` [PINACOL(PHENYLMETHANESULFONYLAMINO)METHANEBORONATE], the Activity (Klebsiella pneumoniae) was “inactive”, the fold change (FC) (Escherichia coli) was 8 and the fold change (FC) (Pseudomonas aeruginosa) was 8. It also gave a fold change (FC) [4] of 8, a fold change (FC) (Enterobacter cloacae) of 8 and a fold change (FC) (Citrobacter freundii) of 8. For the same molecule, the Activity [2] was “Active”, the fold change (FC) [5] was 16 and the IC50 [3] was 6870 nM.
